SENP1 inh = inhibitors of human SENP1 SUMO protease catalytic domain; recombinant SENP1 catalytic domain, CyPet-SUMO1-YPet FRET cleavage; inhibition, % at 10 µM; 360,000 compounds, 0.21% hits; AID 624204;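 active means inhibition at least 30% at 10 µM, raw YFP signal under a set limit, fluorescence ratio 0.5 to 1.5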;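 further: 0% = enzyme with DMSO and 100% = no enzyme wells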
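Compound: 10 µM single point, 0.5% DMSO; Test system: hSENP1 catalytic domain, recombinant; Timing: 50 min reaction at room temperature; Technique: FRET, CFP and YFP emission; Control set: no-enzyme wells low, DMSO-plus-enzyme wells high control.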
FAS-TE inh = FAS thioesterase (human) inhibition. 360,000 compounds, 0.67% hits. recombinant FAS-TE, OMFH fluorogenic substrate, fluorescence endpoint. inhibition, % at 15 µM;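 active means compounds whose normalised, plate-corrected inhibition of enzyme fluorescence in the single-dose primary screen is 50% or more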;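 further: 0% = DMSO with enzyme and 100% = substrate without enzyme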
ADAM17 inh = inhibitors of human ADAM17; P78536; recombinant ADAM17, EDANS/DABCYL FRET peptide cleavage; inhibition, % at 6.95 µM; 370,000 compounds, 0.83% hits; AID 720648;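 active means inhibition above the mean of compounds lying between control limits plus 3 SD, set per campaign, cut at about 8.5% in these data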;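 further: 0% = DMSO-only wells as the low control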
ADAM10 inh = ADAM10 inhibition, QFRET primary screen | 370,000 compounds, 0.62% hits | recombinant ADAM10, EDANS/DABCYL FRET peptide cleavage, 3 h | AID 720582 | O14672 | inhibition, % at 7 µM;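 active means inhibition above a per-campaign cutoff equal to the mean of compounds falling between control-based bounds plus 3 SD, cut at about 20% in these data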;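 further: 0% = DMSO wells while the 100% control is not disclosed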
Target sequence (O14672 214-748 limits assumed): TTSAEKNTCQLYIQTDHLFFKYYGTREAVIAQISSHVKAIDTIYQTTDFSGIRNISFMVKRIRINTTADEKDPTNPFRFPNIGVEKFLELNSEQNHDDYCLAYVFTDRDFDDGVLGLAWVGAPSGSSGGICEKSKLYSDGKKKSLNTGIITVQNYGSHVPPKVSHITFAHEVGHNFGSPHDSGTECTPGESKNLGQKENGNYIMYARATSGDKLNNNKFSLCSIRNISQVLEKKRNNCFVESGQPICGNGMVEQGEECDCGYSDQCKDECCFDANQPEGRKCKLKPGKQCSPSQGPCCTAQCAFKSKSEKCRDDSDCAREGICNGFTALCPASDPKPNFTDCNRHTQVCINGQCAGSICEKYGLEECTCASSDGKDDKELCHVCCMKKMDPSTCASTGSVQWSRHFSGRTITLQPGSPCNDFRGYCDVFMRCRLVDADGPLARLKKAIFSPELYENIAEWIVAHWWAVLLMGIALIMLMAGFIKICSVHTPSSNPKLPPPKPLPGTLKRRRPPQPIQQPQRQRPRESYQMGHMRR
FAS-TE conf = FAS thioesterase (human) inhibition, confirmation; inhibition, % at 15 µM; shares compounds with FAS-TE inh; 2,300 compounds, 45% hits; recombinant FAS-TE, OMFH fluorogenic substrate, fluorescence;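 active means compounds inhibiting the enzyme by at least 50% at 15 µM in any one of the replicates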;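 further: 0% = enzyme with DMSO only and 100% = wells lacking enzyme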
Numbers without * were called inactive. Hits are enriched below; roughly 1.9% of the tested compounds scored in any of these assays.

Screening CCC(C)(C)C1CCc2[nH]nc(C(=O)NCCCNC(=O)OC(C)(C)C)c2C1 (configuration not stated) returned SENP1 inh 1.9, FAS-TE inh 69.4*, ADAM17 inh -6.0, ADAM10 inh 2.7 and FAS-TE conf 49.6*.
`C#CCNC(=O)C[C@H]1C[C@@]2(C(=O)OC)C(=C[C@H](C(C)C)O[C@@H]2C2CC2)N(Cc2ccccc2)C1=O` gave ADAM17 inh -3.7 and ADAM10 inh 0.5.
For Cc1csc(NC(=O)c2ccc(COc3ccccc3F)o2)n1 the results were ADAM17 inh -2.3 and ADAM10 inh -0.2.
Screening COc1ccc(S(=O)(=O)N2CCOCC2)cc1NC(=O)c1ccc(S(=O)(=O)N(C)c2ccccc2OC)cc1 returned SENP1 inh 1.6, FAS-TE inh 60.9*, ADAM17 inh 1.8, ADAM10 inh 7.8 and FAS-TE conf 5.4.
`O=[N+]([O-])c1ccc(Cl)c(-c2ccc(/C=N/n3cnnc3)o2)c1` gave SENP1 inh 1.7, FAS-TE inh 11.4, ADAM17 inh 3.5 and ADAM10 inh 3.9.
`COC(=O)[C@]1(Cc2ccccc2)N[C@H](c2ccc(-c3ccccc3)cc2)[C@@H]2C(=O)N(C)C(=O)[C@@H]21` gave SENP1 inh 1.5, FAS-TE inh 55.6*, ADAM17 inh -0.2, ADAM10 inh -0.1 and FAS-TE conf 10.3.
For COC(=O)[C@H](CC(C)C)N(Cc1cn(Cc2ccc(C)cc2)nn1)S(=O)(=O)c1ccc(F)cc1Br the results were ADAM17 inh 8.6 and ADAM10 inh 13.3.
For CSCCC(NC(=O)c1ccc(Cl)c([N+](=O)[O-])c1)C(=O)N1CCN(C/C=C/c2ccccc2)CC1 (configuration not stated) the results were SENP1 inh 0.4, FAS-TE inh 58.0*, ADAM17 inh 3.6, ADAM10 inh 6.7 and FAS-TE conf 59.3*.
For O=[N+]([O-])c1ccccc1N=Nc1c(O)[nH]c2ccc(F)cc12 the results were SENP1 inh 1.8, FAS-TE inh -3.7, ADAM17 inh 0.8 and ADAM10 inh -10.5.
Screening COc1ccc2cc3cc(C(=O)N4CCCCC4C)oc3nc2c1 (configuration not stated) returned SENP1 inh 1.7, FAS-TE inh 75.4*, ADAM17 inh -150.9, ADAM10 inh -452.1 and FAS-TE conf 62.4*.
For CCN1C(=O)[C@H]2[C@@H](c3ccc(-c4cccc(Cl)c4)cc3)N[C@@](CC(C)C)(C(=O)OC)[C@H]2C1=O the results were SENP1 inh 1.7, FAS-TE inh 51.7*, ADAM17 inh -0.9, ADAM10 inh 4.4 and FAS-TE conf 15.9.
For COc1ccc2cc3cc(C(=O)N4CCCCCC4)oc3nc2c1 the results were SENP1 inh 1.2, FAS-TE inh 74.3* and FAS-TE conf 55.7*.
`O=C(/C=C/c1cc([N+](=O)[O-])ccc1OC(F)F)NCc1ccc(F)cc1` gave SENP1 inh 9.2, FAS-TE inh 71.7*, ADAM17 inh -1.9, ADAM10 inh 4.7 and FAS-TE conf 86.2*.
O=C(c1ccc(Cl)c(Cl)c1)N1CCC(Oc2cccnc2)CC1 was read as ADAM17 inh -6.5 and ADAM10 inh -3.8.
O=C(O)c1ccc(Cl)c(NC(=S)NC(=O)c2cccc(COc3ccccc3)c2)c1 was read as SENP1 inh 0.4, FAS-TE inh 61.1*, ADAM17 inh -4.0, ADAM10 inh -1.8 and FAS-TE conf 71.8*.
COc1ccc2c(c1)OC[C@H]1[C@H]2N2C(=O)CNC(=O)[C@@]2(C)[C@H]1c1ccccc1 was read as ADAM17 inh -5.1 and ADAM10 inh 4.1.
Screening Cc1ccc([N+](=O)[O-])cc1NC(=S)NCCc1ccccc1 returned SENP1 inh 2.8, FAS-TE inh 55.5*, ADAM17 inh 0.9, ADAM10 inh 14.4 and FAS-TE conf 71.3*.
`Cc1cc(C)c(C(=O)COC(=O)c2cc([N+](=O)[O-])ccc2N2CCOCC2)cc1C` gave SENP1 inh 0.2, FAS-TE inh 56.9*, ADAM17 inh -3.6, ADAM10 inh -2.4 and FAS-TE conf 33.5.
For CC(C)(C)c1ccc(S(=O)(=O)N2CCCC(C(=O)NCc3cccs3)C2)cc1 (configuration not stated) the results were ADAM17 inh 1.7 and ADAM10 inh 2.8.
CCc1oc(C(=O)O)cc1CN(CC)CC was read as SENP1 inh 2.4, FAS-TE inh -6.3, ADAM17 inh -1.0 and ADAM10 inh -4.4.
COc1ccc2c(c1)OC[C@H]1[C@H]2N2C(=O)c3ccccc3NC(=O)[C@@]2(C)[C@H]1c1ccccc1 was read as SENP1 inh 0.2, FAS-TE inh 69.8*, ADAM17 inh 5.8, ADAM10 inh 8.9 and FAS-TE conf 31.1.
COc1ccc(/C=C(/NC(=O)c2ccccc2)C(=O)N/N=C/c2cccs2)cc1OC was read as SENP1 inh -52.1, FAS-TE inh -4.5, ADAM17 inh -1.8 and ADAM10 inh -6.2.
`CCOC(=O)c1cnc2ccc(OCC)cc2c1N1CCN(c2ccccc2OC)CC1` gave SENP1 inh 0.1 and FAS-TE inh 25.2.
`COc1ccc2[nH]c3c(c2c1)CCN[C@]31C(=O)N(Cc2ccccc2)c2ccccc21` gave ADAM17 inh -4.5 and ADAM10 inh -1.3.
For CC(C)(C)c1ccc(/C=C2\CCn3c2nc2cc(C(=O)O)ccc2c3=O)cc1 the results were SENP1 inh 1.6, FAS-TE inh 84.0* and FAS-TE conf 87.7*.
For Cc1ccc(NC(=O)C2(c3ccc([N+](=O)[O-])cc3)CCCC2)cc1 the results were SENP1 inh -0.2, FAS-TE inh 60.2*, ADAM17 inh 1.4, ADAM10 inh 1.3 and FAS-TE conf 50.8*.
CC(=O)c1ccc(OCCCC(=O)Nc2ccc(C)c(S(=O)(=O)N3CCCCC3)c2)cc1 was read as SENP1 inh 3.4, FAS-TE inh 17.7, ADAM17 inh -4.2 and ADAM10 inh -8.5.

Source: PubChem (several laboratories)
